Results taken from ChEMBL document CHEMBL1140216, “Triazine compounds as antagonists at Bv8-prokineticin receptors” (J Med Chem, 2008).

Key:
Prokineticin receptor 1 [1] = biological target: T1, Prokineticin receptor 1 (Homo sapiens, UniProt Q8TCW9); experiment: Displacement of [I125]MIT from PKR1 expressed in CHO cell membrane; format: cell membranes
Prokineticin receptor 2 [2] = biological target: T2, Prokineticin receptor 2 (Homo sapiens, UniProt Q8NFJ6); experiment: Displacement of [I125]MIT from PKR2 expressed in CHO cell membrane; format: cell membranes
Prokineticin receptor 1 [3] = biological target: T1, Prokineticin receptor 1; experiment: Antagonist activity at PKR1 expressed in CHO cell membrane assessed as reduction of Bv8-induced increase in intracellular calcium level at 10 uM; format: functional, cell-based; parameters: scale not given: the % may be the effect or the level left
Outline: (§1)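 Intact CHO cells transfected with PKR1 or PKR2. Compound preincubated 4 min, then challenged with 1 nM Bv8, and fluorescence followed for 2 min. Intracellular Ca2+ was read as the 340/380 nm […] ratio, and the result was scored as the percentage of cells responding to Bv8.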

Prokineticin receptor 2 [4] = biological target: T2, Prokineticin receptor 2; experiment: Antagonist activity at PKR2 expressed in CHO cell membrane assessed as reduction of Bv8-induced increase in intracellular calcium level at 10 uM; format: functional, cell-based; parameters: scale not given: the % may be the effect or the level left; outline: as §1
Prokineticin receptor 1 [5] = biological target: T1, Prokineticin receptor 1; experiment: Antagonist activity at PKR1 expressed in CHO cell membrane assessed as reduction of Bv8-induced increase in intracellular calcium level at 1 mM; format: functional, cell-based; parameters: scale not given: the % may be the effect or the level left; outline: as §1
Prokineticin receptor 2 [6] = biological target: T2, Prokineticin receptor 2; experiment: Antagonist activity at PKR2 expressed in CHO cell membrane assessed as reduction of Bv8-induced increase in intracellular calcium level at 1 mM; format: functional, cell-based; parameters: scale not given: the % may be the effect or the level left; outline: as §1
Prokineticin receptor 1 [7] = biological target: T1, Prokineticin receptor 1; experiment: Antagonist activity at PKR1 expressed in CHO cell membrane assessed as reduction of Bv8-induced increase in intracellular calcium level at 100 uM; format: functional, cell-based; parameters: scale not given: the % may be the effect or the level left; outline: as §1
Prokineticin receptor 1 [8] = biological target: T1, Prokineticin receptor 1; experiment: Antagonist activity at PKR1 expressed in CHO cell membrane assessed as reduction of Bv8-induced increase in intracellular calcium level at 100 nM; format: functional, cell-based; parameters: scale not given: the % may be the effect or the level left; outline: as §1
Prokineticin receptor 2 [9] = biological target: T2, Prokineticin receptor 2; experiment: Antagonist activity at PKR2 expressed in CHO cell membrane assessed as reduction of Bv8-induced increase in intracellular calcium level at 100 nM; format: functional, cell-based; parameters: scale not given: the % may be the effect or the level left; outline: as §1
Prokineticin receptor 1 [10] = biological target: T1, Prokineticin receptor 1; experiment: Antagonist activity at PKR1 expressed in CHO cell membrane assessed as reduction of Bv8-induced increase in intracellular calcium level at 300 nM; format: functional, cell-based; parameters: scale not given: the % may be the effect or the level left; outline: as §1
Prokineticin receptor 2 [11] = biological target: T2, Prokineticin receptor 2; experiment: Antagonist activity at PKR2 expressed in CHO cell membrane assessed as reduction of Bv8-induced increase in intracellular calcium level at 300 nM; format: functional, cell-based; parameters: scale not given: the % may be the effect or the level left; outline: as §1
[12] = Selectivity for ratio of Ki for PKR2 to Ki for PKR1

T1 sequence (Q8TCW9 whole entry): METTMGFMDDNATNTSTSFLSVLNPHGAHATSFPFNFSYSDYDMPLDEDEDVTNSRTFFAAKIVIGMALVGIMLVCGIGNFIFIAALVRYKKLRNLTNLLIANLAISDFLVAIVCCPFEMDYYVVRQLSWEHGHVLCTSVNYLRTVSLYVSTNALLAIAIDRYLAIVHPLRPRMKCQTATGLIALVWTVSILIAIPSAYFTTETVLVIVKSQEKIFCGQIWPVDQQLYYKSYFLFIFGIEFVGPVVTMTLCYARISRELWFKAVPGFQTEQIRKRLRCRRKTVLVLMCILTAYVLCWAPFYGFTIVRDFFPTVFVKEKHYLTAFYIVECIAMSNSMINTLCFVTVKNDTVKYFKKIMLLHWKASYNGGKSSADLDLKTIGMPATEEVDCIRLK
T2 sequence (Q8NFJ6 whole entry): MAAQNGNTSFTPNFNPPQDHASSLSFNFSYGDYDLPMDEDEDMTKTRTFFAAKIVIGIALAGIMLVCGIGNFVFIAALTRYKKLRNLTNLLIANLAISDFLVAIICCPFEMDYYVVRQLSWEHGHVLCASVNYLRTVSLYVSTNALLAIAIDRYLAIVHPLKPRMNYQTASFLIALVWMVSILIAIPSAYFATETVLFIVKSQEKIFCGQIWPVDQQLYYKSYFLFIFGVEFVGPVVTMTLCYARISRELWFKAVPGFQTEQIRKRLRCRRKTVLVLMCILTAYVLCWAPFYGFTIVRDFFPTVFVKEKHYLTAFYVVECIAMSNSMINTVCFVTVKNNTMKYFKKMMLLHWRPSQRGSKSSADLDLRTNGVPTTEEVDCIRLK

## CCc1ccc(Cn2c(=O)nc(NCCN=C3NCCN3)n(Cc3ccc(OC)cc3)c2=O)cc1
Prokineticin receptor 1 [1]
  Ki: 4.72 µM
Prokineticin receptor 2 [2]
  Ki: 71.2 µM

## CCc1ccc(Cn2c(=O)nc(NCCN)n(Cc3ccc(OC)cc3)c2=O)cc1
Prokineticin receptor 1 [1]
  Ki: 0.44 µM
Prokineticin receptor 2 [2]
  Ki: 23.4 µM
Prokineticin receptor 1 [3]
  Activity: 90%
Prokineticin receptor 2 [4]
  Activity: 89%
Prokineticin receptor 1 [5]
  Activity: 0.3%
Prokineticin receptor 2 [6]
  Activity: 2%

## CCc1ccc(Cn2c(=O)nc(NCCNC3=NCCN3)n(Cc3ccc(OC)cc3)c2=O)cc1
Prokineticin receptor 1 [7]
  Activity: 91%

## CCc1ccc(Cn2c(=O)nc(NCCNC(=N)N)n(Cc3ccc(OC)cc3)c2=O)cc1
Prokineticin receptor 1 [1]
  Ki: 0.022 µM
Prokineticin receptor 2 [2]
  Ki: 1.61 µM
Prokineticin receptor 1 [8]
  Activity: 52%
Prokineticin receptor 2 [9]
  Activity: 48%
Prokineticin receptor 1 [10]
  Activity: 4%
Prokineticin receptor 2 [11]
  Activity: 6%
[12]
  Ratio Ki: 70
